Measured values taken from PMC10505864 (Asian Pacific Journal of Cancer Prevention : APJCP, 2023).
Values after ≈ are worked out from the molar mass of the structure shown. Where two headings read alike, the source gives them in different places.

What was measured:
[1] = test system: PC3 (human prostate cancer cells); assay: MTT cell viability assay on PC3 cells; type: cell-based; details: for IC50 / inhibition at 30 µg/mL / inhibition at 60 µg/mL / inhibition at 130 µg/mL / inhibition at 250 µg/mL / inhibition at 500 µg/mL / inhibition at 1000 µg/mL: Homo sapiens, PC-3, 48 h; for IC50: read-out: IC50 µg/mL on PC3; for inhibition at 30 µg/mL / inhibition at 60 µg/mL / inhibition at 130 µg/mL / inhibition at 250 µg/mL / inhibition at 500 µg/mL / inhibition at 1000 µg/mL: read-out: Inhibition (%) of PC3 Cells; for cytotoxicity activity (in words): PC3
Summary of the method: (§1)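 PC3 cells grown in RPMI-1640 and MCF-7 cells in DMEM, each with 10% heat-inactivated FBS, penicillin/streptomycin, L-glutamine and amphotericin B. Seeded at 2 × 10^4 cells/well and grown to ~70% confluence (37°C, 5% CO2). Test compounds given as eight serial dilutions, starting at 1 mg/mL for drugs and 2.5 mg/mL for extract, for 48 h. MTT (5 mg/mL solution) added for 4 h at 25°C; A570 read.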

[2] = test system: MCF-7 (human breast cancer cells); assay: MTT cell viability assay on MCF-7 cells; type: cell-based; details: for IC50 / inhibition at 30 µg/mL / inhibition at 60 µg/mL / inhibition at 130 µg/mL / inhibition at 250 µg/mL / inhibition at 500 µg/mL / inhibition at 1000 µg/mL: Homo sapiens, MCF7, 48 h; for IC50: read-out: IC50 µg/mL on MCF-7; for inhibition at 30 µg/mL / inhibition at 60 µg/mL / inhibition at 130 µg/mL / inhibition at 250 µg/mL / inhibition at 500 µg/mL / inhibition at 1000 µg/mL: read-out: Inhibition (%) of MCF-7 Cells
Summary of the method: as §1

[3] = Pharmacokinetic study of CBZ in rat plasma; type: in vivo, rat (Sprague Dawley)
Summary of the method: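 Male and female Sprague Dawley rats (~200 g), seven per group, fasted 24 h. Given 10 mg/kg by oral gavage, alone or after 30 mg/kg extract by gavage (three days before, repeated 30 min pre-dose). Orbital blood collected into EDTA from 0–24 h. Plasma precipitated with acetonitrile containing metronidazole benzoate internal standard, then C18 HPLC-UV at 285 nm. Calibration 75–5,000 ng/mL; samples run in duplicate.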

[4] = after oral administration; ref Salemaldajeh et al., 2015; Emad et al., 2018; cited from earlier work
[5] = rat plasma, ref Salemaldajeh et al., 2015, cited from earlier work
[6] = ref Salemaldajeh et al., 2015; Emad et al., 2018; cited from earlier work
[7] = both, Sprague Dawley, rat, plasma, po, 10 mg/kg
[8] = rat plasma, CBZ 10 mg/kg oral gavage, alone, listed as CBZ alone

IC50 [1] [µg/mL]	IC50 [2] [µg/mL]	SMILES	inhibition at 30 µg/mL [1] [%]	inhibition at 60 µg/mL [1] [%]	inhibition at 130 µg/mL [1] [%]	inhibition at 250 µg/mL [1] [%]	inhibition at 500 µg/mL [1] [%]	inhibition at 1000 µg/mL [1] [%]	cytotoxicity activity (in words) ([1]; MTT, 48 h)	inhibition at 30 µg/mL [2] [%]	inhibition at 60 µg/mL [2] [%]	inhibition at 130 µg/mL [2] [%]	inhibition at 250 µg/mL [2] [%]	inhibition at 500 µg/mL [2] [%]	inhibition at 1000 µg/mL [2] [%]	further results
–	–	N.N.[Cl][Pt][Cl] [Cisplatin]	–	–	–	–	–	–	–	–	–	–	–	–	–	IC50 µg/mL on PC3 ([1]; MTT, 48 h, mean ± SD): 8.6 ± 1.5 µg/mL; IC50 µg/mL on MCF-7 ([2]; MTT, 48 h, mean ± SD): 14.6 ± 2.4 µg/mL
> 1000	> 1000	CCCC(CCC)C(=O)O [VPA, valproic acid]	19.8	10.7	2.62	0.74	0.24	26.7	weak	10.6	8.5	13.4	15.7	14.7	24.9	cytotoxicity activity (in words) ([2]; MCF-7, MTT, 48 h): weak
0.62 ± 0.06 (≈ 1.14 µM)	0.64 ± 0.04 (≈ 1.18 µM)	COc1cccc2c1C(=O)c1c(O)c3c(c(O)c1C2=O)C[C@@](O)(C(=O)CO)C[C@@H]3O[C@H]1C[C@H](N)[C@H](O)[C@H](C)O1 [Doxorubicin]	–	–	–	–	–	–	–	–	–	–	–	–	–	–
130 ± 27 (≈ 550 µM)	250 ± 44 (≈ 1060 µM)	NC(=O)N1c2ccccc2C=Cc2ccccc21 [CBZ, carbamazepine]	29.7	31.4	53	87.5	95.1	93.4	robust	11.9	19.7	30.1	53.2	69.3	83.3	concentration at 24 h ([3]; both, Sprague Dawley, rat, plasma, oral, 10 mg/kg): 65.2 ng/mL; Cmax [3, 7]: 4630 ng/mL; Tmax [3, 7]: 3.5 h; k el [3, 7]: 5e-05 s⁻¹; AUC (0–24 h) [3, 8]: 49225 ng·h/mL; Half-life [3, 8]: 3.78 h; binds to plasma proteins [4]: approximately 75%; Cmax ([5]; CBZ alone): 4,130 ng/mL; Cmax ([5]; CBZ combined with graviola juice): 2,886 ng/mL; drug excreted unchanged without metabolism [6]: about 5%
